Measured values reported in ChEMBL document CHEMBL1142566, “Natural and synthetic 2,2-dimethylpyranocoumarins with antibacterial activity” (2005).
The source made the active and inactive calls. No cut-off for these calls is given here.

What was measured:
Format in all cases: functional
[1] = system: Enterobacter cloacae; assay: Antimicrobial activity against Enterobacter cloacae ATCC 13047 after 24 hrs by disk diffusion assay
Outline: (§1)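 Bauer-Kirby disk diffusion on trypticase Mueller-Hinton agar. Plates were seeded with ATCC reference strains to a final 10⁷ cell/mL. Test compounds were dissolved in DMSO and applied to 6 mm paper disks, with solvent-only disks as negative control. Plates were incubated 24 h at 37 °C. Inhibition zone diameter (mm) was averaged over three experiments and scored <7 (-), 7-10 (+), 11-16 (++), >16 (+++).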

[2] = system: Staphylococcus epidermidis; assay: Antimicrobial activity against Staphylococcus epidermidis ATCC 12228 after 24 hrs by disk diffusion assay; outline: as §1
[3] = system: Escherichia coli; assay: Antimicrobial activity against Escherichia coli ATCC 25922 after 24 hrs by disk diffusion assay; outline: as §1
[4] = system: Proteus mirabilis; assay: Antimicrobial activity against Proteus mirabilis after 24 hrs by disk diffusion assay; outline: as §1
[5] = system: Staphylococcus aureus; assay: Antimicrobial activity against Staphylococcus aureus ATCC 25923 after 24 hrs by disk diffusion assay; outline: as §1
[6] = system: Pseudomonas aeruginosa; assay: Antimicrobial activity against Pseudomonas aeruginosa ATCC 27853 after 24 hrs by disk diffusion assay; outline: as §1
[7] = system: Klebsiella pneumoniae; assay: Antimicrobial activity against Klebsiella pneumoniae ATCC 13883 after 24 hrs by disk diffusion assay; outline: as §1

| SMILES | inhibition zone (IZ) [1] | inhibition zone (IZ) [2] | inhibition zone (IZ) [3] | inhibition zone (IZ) [4] | inhibition zone (IZ) [5] | inhibition zone (IZ) [6] | inhibition zone (IZ) [7] | Activity [1] | Activity [2] | Activity [3] | Activity [4] | Activity [5] | Activity [6] | Activity [7] |
| --- | --- | --- | --- | --- | --- | --- | --- | --- | --- | --- | --- | --- | --- | --- |
| CC(=O)Oc1cc2oc(=O)ccc2c2c1C=CC(C)(C)O2 | 7 mm | 7 mm | 7 mm | 7 mm | 7 mm | 7 mm | 7 mm |  |  |  |  |  |  |  |
| CC1(C)C=Cc2cc3ccc(=O)oc3cc2O1 |  |  |  |  |  |  |  | inactive | inactive | inactive | inactive | inactive | inactive | inactive |
| COc1cc2c(c3oc(=O)ccc13)[C@H](O)[C@H](O)C(C)(C)O2 (racemic) |  |  |  |  |  |  |  | inactive | inactive | inactive | inactive | inactive | inactive | inactive |
| CC(=O)O[C@H]1c2c(ccc3ccc(=O)oc23)OC(C)(C)[C@@H]1Br | <7 mm | 11 mm | <7 mm | 7 mm | 11 mm | <7 mm | <7 mm |  |  |  |  |  |  |  |
| COc1cc2oc(=O)ccc2c2c1C=CC(C)(C)O2 [ALLOXANTHOXYLETIN] | 7 mm | 7 mm | 7 mm | 7 mm | 7 mm | 11 mm | 7 mm |  |  |  |  |  |  |  |
